No end group written: not given here.
Key:
neg-HEK cells = assay: Flow cytometry binding of VHH–biotin–PTH conjugates to neg-HEK cells; settings: for EC50: read-out: Binding EC50, Neg-HEK, 1 h on ice, streptavidin–PE, flow cytometry (MFI), mean of three independent experiments
How it was run: (§1)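 Adherent cells were detached with trypsin, washed, resuspended in PBS, and stained for 1 h on ice with graded concentrations of biotin-labelled VHH–PTH1–11 conjugates. Cells were washed, stained with streptavidin–PE, and analysed by flow cytometry. Line 1 used PTHR1-6E-HEK cells (HEK293 expressing PTHR1 with the 6E tag in the extracellular domain); line 2 used parental HEK293 cells. Median fluorescence intensity was fitted to sigmoidal curves, with maximal staining expressed relative to the MHC-I conjugate; three independent experiments.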

human PTHR1 = assay: cAMP stimulation by PTH1–34 CLAMPs on receptor cells; format: cell-based; settings: HEK293 cells (receptor cells) that express human PTHR1; Fig. 5 (legend: PTHR1-6E-HEK)
PTHR1-6E-HEK cells = assay: Flow cytometry binding of VHH–biotin–PTH conjugates to PTHR1-6E-HEK cells; design: species or system human
How it was run: as §1

PTHR1-6E = target: T1, PTHR1-6E (Homo sapiens, UniProt Q03431, A83I/D81R/G76A/K80A/K82Q/P78E/R79L/S71Q/S73D/S75E/T74Q); assay: cAMP response; format: cell-based
T1 sequence (Q03431 23-593 S71Q/S73D/T74Q/S75E/G76A/P78E/R79L/K80A/D81R/K82Q/A83I limits assumed): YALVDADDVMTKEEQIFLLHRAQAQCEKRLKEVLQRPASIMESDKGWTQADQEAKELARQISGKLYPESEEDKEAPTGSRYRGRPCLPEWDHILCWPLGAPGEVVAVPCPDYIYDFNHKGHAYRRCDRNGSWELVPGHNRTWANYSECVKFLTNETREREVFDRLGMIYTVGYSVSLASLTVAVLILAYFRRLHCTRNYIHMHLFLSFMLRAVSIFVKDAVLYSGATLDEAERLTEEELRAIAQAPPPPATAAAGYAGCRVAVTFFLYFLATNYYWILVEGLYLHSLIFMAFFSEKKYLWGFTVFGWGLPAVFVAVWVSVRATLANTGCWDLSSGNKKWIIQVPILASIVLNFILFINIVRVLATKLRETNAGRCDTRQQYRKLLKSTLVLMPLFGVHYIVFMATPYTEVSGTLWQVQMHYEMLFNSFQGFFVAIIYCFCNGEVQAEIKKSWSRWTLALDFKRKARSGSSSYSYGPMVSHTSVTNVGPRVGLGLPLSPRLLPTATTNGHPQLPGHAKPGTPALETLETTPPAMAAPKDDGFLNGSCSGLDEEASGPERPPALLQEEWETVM
How it was run: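 HEK293 cells stably expressing PTHR1 carrying the 6E tag plus a cAMP-responsive luciferase (Glosensor) were treated with graded concentrations of VHH–PTH1–11 conjugates. cAMP was read as luminescence. EC50 came from a sigmoidal dose–response fit with variable slope, using replicate wells per experiment and three independent experiments.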

Compound	EC50 (neg-HEK cells) [nM]	cAMP stimulation compared with PTH1–34 (in words) (human PTHR1)	also measured
VHHa5b1–PTH1–11: conjugate of VHHα5β1 (targets integrin α5β1), biotin and PTH1–11 (SVSEIQLMHNL; also: conjugated to anti-integrin α5β1 VHH and biotin; UniProt P01270 32-42, looked up, fragment)	3	–	–
VHHMHC-II–PTH1–34: CLAMP of PTH1–34 conjugated to VHH that targets murine MHC-II (SVSEIQLMHNLGKHLNSMERVEWLRKKLQDVHNF; Parathyroid hormone conjugated to anti-MHC-II VHH; UniProt P01270 32-65, looked up, fragment)	–	performed similarly to PTH1–34 itself	–
VHH6E–PTH1–11: conjugate of VHH6E (binds UBC6E epitope tag), biotin and PTH1–11 (SVSEIQLMHNL; also: conjugated to VHH6E nanobody and biotin; UniProt P01270 32-42, looked up, fragment)	–	–	staining signal compared with VHHMHC-I (in words) (PTHR1-6E-HEK cells): stronger signal than staining with VHHMHC-I; maximal staining (in words) (neg-HEK cells; HEK-neg cells): a The maximal staining for VHH6E–PTH1–11 on HEK-neg cells was very weak, so binding EC50 values were not determined (ND).
VHHGFP–PTH1–34: CLAMP of PTH1–34 conjugated to VHH that targets GFP (SVSEIQLMHNLGKHLNSMERVEWLRKKLQDVHNF; also: conjugated to anti-GFP VHH (with biotin); UniProt P01270 32-65, looked up, fragment)	–	performed similarly to PTH1–34 itself	–
VHHMHC-I–PTH1–11: conjugate of VHHMHC-I (targets human β2-microglobulin, previously Nb30), biotin and PTH1–11 (SVSEIQLMHNL; also: conjugated to anti-β2-microglobulin VHH and biotin; UniProt P01270 32-42, looked up, fragment)	4.3	–	stimulation of cAMP responses (in words) (PTHR1-6E; PTHR1-6E-HEK cells, Fig. 2e and Table 1): essentially inactive in stimulating cAMP responses
CC[C@H](C)[C@H](NC(=O)[C@H](CCC(=O)O)NC(=O)[C@H](CO)NC(=O)[C@@H](NC(=O)[C@@H](N)CO)C(C)C)C(=O)N[C@@H](CCC(N)=O)C(=O)N[C@@H](CC(C)C)C(=O)N[C@@H](CCSC)C(=O)N[C@@H](Cc1c[nH]cn1)C(=O)N[C@@H](CC(N)=O)C(=O)N[C@@H](CC(C)C)C(=O)NCC(=O)N[C@@H](CCCCN)C(=O)N[C@@H](Cc1c[nH]cn1)C(=O)N[C@@H](CC(C)C)C(=O)N[C@@H](CC(N)=O)C(=O)N[C@@H](CO)C(=O)N[C@@H](CCSC)C(=O)N[C@@H](CCC(=O)O)C(=O)N[C@@H](CCCNC(=N)N)C(=O)N[C@H](C(=O)N[C@@H](CCC(=O)O)C(=O)N[C@@H](Cc1c[nH]c2ccccc12)C(=O)N[C@@H](CC(C)C)C(=O)N[C@@H](CCCNC(=N)N)C(=O)N[C@@H](CCCCN)C(=O)N[C@@H](CCCCN)C(=O)N[C@@H](CC(C)C)C(=O)N[C@@H](CCC(N)=O)C(=O)N[C@@H](CC(=O)O)C(=O)N[C@H](C(=O)N[C@@H](Cc1c[nH]cn1)C(=O)N[C@@H](CC(N)=O)C(=O)N[C@@H](Cc1ccccc1)C(=O)N[C@@H](CS)C(N)=O)C(C)C)C(C)C [PTH1–34, reference compound]	–	–	EC50 (PTHR1-6E): 0.18 nM

Source: paper PMC8637866 (RSC Chemical Biology, 2021)
